ChEMBL document CHEMBL1122111, “Allergenic alpha-methylene-gamma-butyrolactones. Stereospecific syntheses of (+)- and (-)-gamma-methyl-alpha-methylene-gamma-butyrolactones. A study of the specificity of (+) and (-) enantiomers in inducing allergic contact dermatitis” (1982)
“And” between values parts separate entries of the source, which are not always exact repeats. Equal entries are not always repeated.

Columns and labels:
Type in all cases: functional
Cavia porcellus [1] = species: Cavia porcellus; assay: Tested for its effect on guinea pigs sensitized with (+/-)-5-Methyl-3-methylene-dihydro-furan-2-one, Number of sensitive animals out of 8 tested
Summary of the method: (§1)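 Female albino Hartley guinea pigs (250–300 g), sensitized by three intradermal nuchal injections of 0.1 mL on alternate days. The emulsion was 1:1 FCA/saline with 10% racemate (5% of each antipode). After 2 weeks rest, 0.25 mL of 1% or 2% methylene chloride solution was applied to a 2-cm2 area. Reactions were scored 0–3 every 24 h; av = summed scores/animals.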

Cavia porcellus [2] = species: Cavia porcellus; assay: Tested for its effect on guinea pigs sensitized with (R)-5-Methyl-3-methylene -dihydro -furan-2-one, Number of sensitive animals out of 8 tested
Summary of the method: (§2)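 Female albino Hartley guinea pigs (250–300 g) received three 0.1-mL intradermal nuchal injections on alternate days of a 1:1 FCA/saline emulsion with 5% (+)-enantiomer. After 2 weeks rest, 0.25 mL of 1% or 2% methylene chloride solution was deposited on a 2-cm2 circle and read every 24 h. Erythema/swelling was scored 0–3; av = summed intensities divided by animal number.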

Cavia porcellus [3] = species: Cavia porcellus; assay: Tested for its effect on guinea pigs sensitized with (S)5-Methyl-3-methylene-dihydro- furan-2-one number of animals showing no reaction
Summary of the method: (§3)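 Albino female Hartley guinea pigs (250-300 g) got three 0.1 mL intradermal nuchal injections on alternate days of 1:1 FCA-saline emulsion with 5% enantiomer. After 2 weeks rest, 0.25 mL of 1% (enantiomers) or 1% or 2% (racemate) in methylene chloride was applied to a 2-cm2 area. Erythema/swelling scored 0-3 every 24 h; average = summed scores/animals.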

Cavia porcellus [4] = species: Cavia porcellus; assay: Tested for its effect on guinea pigs sensitized with (S)5-Methyl-3-methylene-dihydro- furan-2-one number of animals showing erythema and swelling of the test area.; summary of the method: as §3
Cavia porcellus [5] = species: Cavia porcellus; assay: Tested for its effect on guinea pigs sensitized with (R)-5-Methyl-3-methylene -dihydro -furan-2-one, number of animals showing erythema and swelling of the test area; summary of the method: as §2
Cavia porcellus [6] = species: Cavia porcellus; assay: Tested for its effect on guinea pigs sensitized with (R)-5-Methyl-3-methylene -dihydro -furan-2-one,av is calculated by adding the test intensity and divided by the number of animals; summary of the method: as §2
Cavia porcellus [7] = species: Cavia porcellus; assay: Tested for its effect on guinea pigs sensitized with (+/-)-5-Methyl-3-methylene-dihydro-furan-2-one,number of animals showing no reaction; summary of the method: as §1
Cavia porcellus [8] = species: Cavia porcellus; assay: Tested for its effect on guinea pigs sensitized with (+/-)-5-Methyl-3-methylene-dihydro-furan-2-one number of animals showing erythema and swelling of the test area; summary of the method: as §1
Cavia porcellus [9] = species: Cavia porcellus; assay: Tested for its effect on guinea pigs sensitized with (S)5-Methyl-3-methylene-dihydro- furan-2-one; Number of sensitive animals out of 8 tested; summary of the method: as §3
Cavia porcellus [10] = species: Cavia porcellus; assay: Tested for its effect on guinea pigs sensitized with (+/-)-5-Methyl-3-methylene-dihydro-furan-2-one,number of animals showing erythema covering the part of the test area; summary of the method: as §1
Cavia porcellus [11] = species: Cavia porcellus; assay: Tested for its effect on guinea pigs sensitized with (R)-5-Methyl-3-methylene -dihydro -furan-2-one,number of animals showing erythema covering the whole test area; summary of the method: as §3
Cavia porcellus [12] = species: Cavia porcellus; assay: Tested for its effect on guinea pigs sensitized with (R)-5-Methyl-3-methylene -dihydro -furan-2-one,number of animals showing no reaction; summary of the method: as §3
Cavia porcellus [13] = species: Cavia porcellus; assay: Tested for its effect on guinea pigs sensitized with (S)5-Methyl-3-methylene-dihydro- furan-2-onenumber of animals showing erythema covering the whole test area; summary of the method: as §3
Cavia porcellus [14] = species: Cavia porcellus; assay: Tested for its effect on guinea pigs sensitized with (S)5-Methyl-3-methylene-dihydro- furan-2-one,av is calculated by adding the test intensity and divided by the number of animals; summary of the method: as §3
Cavia porcellus [15] = species: Cavia porcellus; assay: Tested for its effect on guinea pigs sensitized with (R)-5-Methyl-3-methylene -dihydro -furan-2-one,number of animals showing erythema covering the part of the test area; summary of the method: as §3
Cavia porcellus [16] = species: Cavia porcellus; assay: Tested for its effect on guinea pigs sensitized with (S)5-Methyl-3-methylene-dihydro- furan-2-one number of animals showing erythema covering the part of the test area; summary of the method: as §3
Cavia porcellus [17] = species: Cavia porcellus; assay: Tested for its effect on guinea pigs sensitized with (+/-)-5-Methyl-3-methylene-dihydro-furan-2-one,number of animals showing erythema covering the whole test area; summary of the method: as §1
Cavia porcellus [18] = species: Cavia porcellus; assay: Tested for its effect on guinea pigs sensitized with (+/-)-5-Methyl-3-methylene-dihydro-furan-2-one, av is calculated by adding the test intensity and divided by the number of animals; summary of the method: as §1
Cavia porcellus [19] = species: Cavia porcellus; assay: Tested for effect on guinea pigs sensitized with (R)5-Methyl-3- methylene-dihydro-furan-2-one; Number of sensitive animals out of 8 tested; summary of the method: as §2
Cavia porcellus [20] = species: Cavia porcellus; assay: Tested for effect on guinea pigs sensitized with (R)-5-Methyl-3-methylene-dihydro-furan-2-one; Number of sensitive animals out of 8 tested; summary of the method: as §2
Cavia porcellus [21] = species: Cavia porcellus; assay: Tested for effect on guinea pigs sensitized with (S)5-Methyl-3- methylene-dihydro-furan-2-one and number of animals showing erythema covering the whole test area
Summary of the method: (§4)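 Sensitization: female albino Hartley guinea pigs (250–300 g) were given three alternate-day 0.1-mL intradermal nuchal injections of 1:1 FCA/saline emulsion containing 5% (−)-enantiomer. Challenge after 2 weeks rest used 0.25 mL of 1% or 2% methylene chloride solution on a 2-cm2 area, read every 24 h. The scale was 0 (none) to 3 (erythema/swelling beyond area); av = summed scores/animals.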

Cavia porcellus [22] = species: Cavia porcellus; assay: Tested for effect on guinea pigs sensitized with (+/-)-5-Methyl-3- methylene-dihydro-furan-2-one and number of animals showing no reaction; summary of the method: as §1
Cavia porcellus [23] = species: Cavia porcellus; assay: Tested for effect on guinea pigs sensitized with (+/-)-5-Methyl-3- methylene-dihydro-furan-2-one; Number of sensitive animals; summary of the method: as §1
Cavia porcellus [24] = species: Cavia porcellus; assay: Tested for effect on guinea pigs sensitized with (+/-)-5-Methyl-3- methylene-dihydro-furan-2-one; Number of sensitive animals out of 8 tested; summary of the method: as §1
Cavia porcellus [25] = species: Cavia porcellus; assay: Tested for effect on guinea pigs sensitized with (R)5-Methyl-3- methylene-dihydro-furan-2-one and number of animals showing erythema covering the part of the test area; summary of the method: as §2
Cavia porcellus [26] = species: Cavia porcellus; assay: Tested for effect on guinea pigs sensitized with (+/-)-5-Methyl-3- methylene-dihydro-furan-2-one and number of animals showing erythema covering the whole test area; summary of the method: as §1
Cavia porcellus [27] = species: Cavia porcellus; assay: Tested for effect on guinea pigs sensitized with (R)5-Methyl-3 -methylene-dihydro-furan-2-one and number of animals showing erythema covering the part of the test area; summary of the method: as §2
Cavia porcellus [28] = species: Cavia porcellus; assay: Tested for effect on guinea pigs sensitized with (+/-)-5-Methyl-3- methylene-dihydro-furan-2-one and av is calculated by adding the test intensity and divided by the number of animals; summary of the method: as §1
Cavia porcellus [29] = species: Cavia porcellus; assay: Tested for effect on guinea pigs sensitized with (R)5-Methyl-3- methylene-dihydro-furan-2-one and av is calculated by adding the test intensity and divided by the number of animals; summary of the method: as §2
Cavia porcellus [30] = species: Cavia porcellus; assay: Tested for effect on guinea pigs sensitized with (S)5-Methyl-3- methylene-dihydro-furan-2-one and av is calculated by adding the test intensity and divided by the number of animals; summary of the method: as §4
Cavia porcellus [31] = species: Cavia porcellus; assay: Tested for effect on guinea pigs sensitized with (+/-)-5-Methyl-3- methylene-dihydro-furan-2-one and number of animals showing erythema and swelling of the test area; summary of the method: as §1
Cavia porcellus [32] = species: Cavia porcellus; assay: Tested for effect on guinea pigs sensitized with (S)5-Methyl-3- methylene-dihydro-furan-2-one and number of animals showing no reaction; summary of the method: as §4
Cavia porcellus [33] = species: Cavia porcellus; assay: Tested for effect on guinea pigs sensitized with (S)5-Methyl-3- methylene-dihydro-furan-2-one; Number of sensitive animals out of 8 tested; summary of the method: as §4
Cavia porcellus [34] = species: Cavia porcellus; assay: Tested for effect on guinea pigs sensitized with (R)5-Methyl-3- methylene-dihydro-furan-2-one and number of animals showing erythema covering the whole test area; summary of the method: as §2
Cavia porcellus [35] = species: Cavia porcellus; assay: Tested for effect on guinea pigs sensitized with (R)5-Methyl-3 -methylene-dihydro-furan-2-one and number of animals showing erythema covering the whole test area; summary of the method: as §2
Cavia porcellus [36] = species: Cavia porcellus; assay: Tested for effect on guinea pigs sensitized with (S)5-Methyl-3 -methylene-dihydro-furan-2-one and number of animals showing erythema covering the whole test area; summary of the method: as §4
Cavia porcellus [37] = species: Cavia porcellus; assay: Tested for effect on guinea pigs sensitized with (+/-)-5-Methyl-3- methylene-dihydro-furan-2-one and number of animals showing erythema covering the part of the test area; summary of the method: as §1

SMILES: C=C1C[C@H](C)OC1=O
- No. of sensitive animals (Cavia porcellus [1]): 8
- No. of sensitive animals (Cavia porcellus [2]): 5
- Skin tests intensity (Cavia porcellus [3]): 0
- Skin tests intensity (Cavia porcellus [4]): 0
- Skin tests intensity (Cavia porcellus [5]): 0
- av (Cavia porcellus [6]): 0.4
- Skin tests intensity (Cavia porcellus [7]): 0
- Skin tests intensity (Cavia porcellus [8]): 6
- No. of sensitive animals (Cavia porcellus [9]): 8
- Skin tests intensity (Cavia porcellus [10]): 0
- Skin tests intensity (Cavia porcellus [11]): 2
- Skin tests intensity (Cavia porcellus [12]): 3
- Skin tests intensity (Cavia porcellus [13]): 7
- av (Cavia porcellus [14]): 0.9
- Skin tests intensity (Cavia porcellus [15]): 3
- Skin tests intensity (Cavia porcellus [16]): 1
- Skin tests intensity (Cavia porcellus [17]): 2
- av (Cavia porcellus [18]): 1.8

SMILES: C=C1CC(C)OC1=O (configuration not stated)
- No. of sensitive animals (Cavia porcellus [19]): 6
- No. of sensitive animals (Cavia porcellus [20]): 8
- Skin tests intensity (Cavia porcellus [21]): 7
- Skin tests intensity (Cavia porcellus [22]): 0
- No. of sensitive animals (Cavia porcellus [23]): 8
- No. of sensitive animals (Cavia porcellus [24]): 8
- Skin tests intensity (Cavia porcellus [25]): 1
- Skin tests intensity (Cavia porcellus [26]): 2 and 4
- Skin tests intensity (Cavia porcellus [27]): 0
- av (Cavia porcellus [28]): 1.8 and 1.5
- av (Cavia porcellus [29]): 1.8 and 0.7
- av (Cavia porcellus [30]): 1.9 and 0.9
- Skin tests intensity (Cavia porcellus [31]): 6 and 4
- Skin tests intensity (Cavia porcellus [32]): 0
- No. of sensitive animals (Cavia porcellus [33]): 8
- Skin tests intensity (Cavia porcellus [34]): 5
- Skin tests intensity (Cavia porcellus [35]): 2
- Skin tests intensity (Cavia porcellus [36]): 1
- Skin tests intensity (Cavia porcellus [37]): 0
